{"source": "ChEMBL document CHEMBL4325889", "about": "“Natural products hybrids: 3,5,4'-Trimethoxystilbene-5,6,7-trimethoxyflavone chimeric analogs as potential cytotoxic agents against diverse human cancer cells” (Eur J Med Chem, 2019)", "key": {"HL-60(TB)": {"tested_on": "HL-60(TB)", "experiment": "Growth inhibition of human HL-60(TB) cells at 10 uM after 48 hrs by SRB assay relative to control", "assay_type": "functional", "conditions": "HL-60, 48 h, read-out: GI", "in_short": "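Run at NCI under its standard single-dose protocol against a leukemia cell panel. Cells were exposed to 10 µM; growth was read by sulforhodamine B staining of cellular protein and expressed as % growth inhibition versus untreated control. Values above 100% mean the cell population fell below the starting count (cytocidal). Each value is the average of duplicates.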"}, "HCC 2998": {"tested_on": "HCC 2998", "experiment": "Growth inhibition of human HCC2998 cells at 10 uM after 48 hrs by SRB assay relative to control", "assay_type": "functional", "conditions": "HCC 2998, 48 h, read-out: GI", "in_short": "(§1)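 Screened at the National Cancer Institute by the standard NCI protocol using the sulforhodamine B assay, which measures cellular protein. Single dose of 10 µM. Result is percent growth inhibition; values above 100% mean cell number fell below the initial population. Values are the average of duplicates.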"}, "HeLa [1]": {"tested_on": "HeLa", "experiment": "Antiproliferative activity against human HeLa cells after 48 hrs by MTT assay", "assay_type": "functional, cell-based", "in_short": "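HeLa cervical cancer cells, growth inhibition measured by MTT viability assay, and IC50 determined.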"}, "HeLa [2]": {"tested_on": "HeLa", "experiment": "Induction of morphological changes in human HeLa cells assessed as nuclear fragmentation at 10 uM after 48 hrs by DAPI staining based fluorescence microscopic method", "assay_type": "functional, cell-based", "in_short": "(§2)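 HeLa cells exposed to 10 µM for 48 h, then stained with DAPI. Nuclear shape, size and density (bright condensed, fragmented chromatin, apoptotic bodies) examined by fluorescence microscopy under 358 nm excitation, against untreated control cells.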"}, "[3]": {"experiment": "Cytotoxicity against human IOSE-80PC cells after 48 hrs by MTT assay", "assay_type": "cell-based", "in_short": "(§3)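 Normal human lung epithelial L132 and ovarian epithelial IOSE-80PC cells were tested by MTT viability assay, and IC50 was determined.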"}, "OVCAR-8": {"tested_on": "OVCAR-8", "experiment": "Growth inhibition of human OVCAR8 cells at 10 uM after 48 hrs by SRB assay relative to control", "assay_type": "functional", "conditions": "OVCAR-8, 48 h, read-out: GI", "in_short": "as §1"}, "HeLa [4]": {"tested_on": "HeLa", "experiment": "Induction of apoptosis in human HeLa cells assessed as late apoptotic cells after 48 hrs by Annexin V-FITC/propidium iodide staining based flow cytometry (reference value: 3.6%)", "assay_type": "functional", "in_short": "(§4)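 HeLa human cervical cancer cells treated with increasing concentrations or for increasing incubation times. Cells stained with annexin V-FITC and propidium iodide and analysed by FACS. Gating: early apoptotic = annexin+/PI−, late apoptotic = annexin+/PI+.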"}, "UACC-62": {"tested_on": "UACC-62", "experiment": "Growth inhibition of human UACC62 cells at 10 uM after 48 hrs by SRB assay relative to control", "assay_type": "functional", "conditions": "UACC-62, 48 h, read-out: GI", "in_short": "(§5)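 NCI screen against its human cancer cell line panel by the standard NCI protocol, SRB protein stain. Single dose of 10 μM. Percent growth inhibition versus control; values above 100% mean the cell population fell below the starting number. Each value is the mean of duplicates.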"}, "RXF 393": {"tested_on": "RXF 393", "experiment": "Growth inhibition of human RXF393 cells at 10 uM after 48 hrs by SRB assay relative to control", "assay_type": "functional", "conditions": "RXF 393, 48 h, read-out: GI", "in_short": "as §1"}, "HeLa [5]": {"tested_on": "HeLa", "experiment": "Induction of morphological changes in human HeLa cells assessed as apoptotic body formation at 10 uM after 48 hrs by DAPI staining based fluorescence microscopic method", "assay_type": "functional, cell-based", "in_short": "as §2"}, "HeLa [6]": {"tested_on": "HeLa", "experiment": "Induction of apoptosis in human HeLa cells assessed as live cells after 12 hrs by Annexin V-FITC/propidium iodide staining based flow cytometry (reference value: 92.9%)", "assay_type": "functional", "in_short": "as §4"}, "BT-549": {"tested_on": "BT-549", "experiment": "Growth inhibition of human BT549 cells at 10 uM after 48 hrs by SRB assay relative to control", "assay_type": "functional", "conditions": "BT-549, 48 h, read-out: GI", "in_short": "as §1"}, "SNB-19": {"tested_on": "SNB-19", "experiment": "Growth inhibition of human SNB19 cells at 10 uM after 48 hrs by SRB assay relative to control", "assay_type": "functional", "conditions": "SNB-19, 48 h, read-out: GI", "in_short": "as §5"}, "SF-268": {"tested_on": "SF-268", "experiment": "Growth inhibition of human SF268 cells at 10 uM after 48 hrs by SRB assay relative to control", "assay_type": "functional", "conditions": "SF-268, 48 h, read-out: GI", "in_short": "as §1"}, "PC-3": {"tested_on": "PC-3", "experiment": "Growth inhibition of human PC3 cells at 10 uM after 48 hrs by SRB assay relative to control", "assay_type": "functional", "conditions": "PC-3, 48 h, read-out: GI", "in_short": "as §1"}, "HeLa [7]": {"tested_on": "HeLa", "experiment": "Cell cycle arrest in human HeLa cells assessed as accumulation at sub-G1 phase after 48 hrs by propidium iodide staining based flow cytometry (reference value: 4.43%)", "assay_type": "functional"}, "MDA-MB-435": {"tested_on": "MDA-MB-435", "experiment": "Growth inhibition of human MDA-MB-435 cells at 10 uM after 48 hrs by SRB assay relative to control", "assay_type": "functional", "conditions": "MDA-MB-435, 48 h, read-out: GI", "in_short": "as §1"}, "SK-MEL-5": {"tested_on": "SK-MEL-5", "experiment": "Growth inhibition of human SK-MEL-5 cells at 10 uM after 48 hrs by SRB assay relative to control", "assay_type": "functional", "conditions": "SK-MEL-5, 48 h, read-out: GI", "in_short": "as §1"}, "OVCAR-3": {"tested_on": "OVCAR-3", "experiment": "Growth inhibition of human OVCAR3 cells at 10 uM after 48 hrs by SRB assay relative to control", "assay_type": "functional", "conditions": "OVCAR-3, 48 h, read-out: GI", "in_short": "as §1"}, "L132": {"tested_on": "L132", "experiment": "Cytotoxicity against human L-132 cells after 48 hrs by MTT assay", "assay_type": "cell-based", "conditions": "L132, 48 h", "in_short": "as §3"}, "NCI/ADR-RES": {"tested_on": "NCI/ADR-RES", "experiment": "Growth inhibition of human NCI/ADR-RES cells at 10 uM after 48 hrs by SRB assay relative to control", "assay_type": "functional", "conditions": "read-out: GI", "in_short": "as §1"}, "NCI-H226": {"tested_on": "NCI-H226", "experiment": "Growth inhibition of human NCI-H226 cells at 10 uM after 48 hrs by SRB assay relative to control", "assay_type": "functional", "conditions": "NCI-H226, 48 h, read-out: GI", "in_short": "as §1"}, "HCT-116": {"tested_on": "HCT-116", "experiment": "Growth inhibition of human HCT116 cells at 10 uM after 48 hrs by SRB assay relative to control", "assay_type": "functional", "conditions": "HCT-116, 48 h, read-out: GI", "in_short": "as §1"}, "HeLa [8]": {"tested_on": "HeLa", "experiment": "Induction of apoptosis in human HeLa cells assessed as necrotic cells at 5 uM by Annexin V-FITC/propidium iodide staining based flow cytometry (reference value: 2.2%)", "assay_type": "functional", "in_short": "as §4"}, "K562": {"tested_on": "K562", "experiment": "Growth inhibition of human K562 cells at 10 uM after 48 hrs by SRB assay relative to control", "assay_type": "functional", "conditions": "K562, 48 h, read-out: GI", "in_short": "as §1"}, "HeLa [9]": {"tested_on": "HeLa", "experiment": "Induction of morphological changes in human HeLa cells assessed as chromatin condensation at 10 uM after 48 hrs by DAPI staining based fluorescence microscopic method", "assay_type": "functional, cell-based", "in_short": "as §2"}, "HeLa [10]": {"tested_on": "HeLa", "experiment": "Cell cycle arrest in human HeLa cells assessed as accumulation at sub-G1 phase up to 10 uM by propidium iodide staining based flow cytometry (reference value: 6.24%)", "assay_type": "functional"}, "DU-145": {"tested_on": "DU-145", "experiment": "Growth inhibition of human DU145 cells at 10 uM after 48 hrs by SRB assay relative to control", "assay_type": "functional", "conditions": "DU-145, 48 h, read-out: GI", "in_short": "as §1"}, "HeLa [11]": {"tested_on": "HeLa", "experiment": "Induction of apoptosis in human HeLa cells assessed as early apoptotic cells after 48 hrs by Annexin V-FITC/propidium iodide staining based flow cytometry (reference value: 2.6%)", "assay_type": "functional", "in_short": "as §4"}, "OVCAR-5": {"tested_on": "OVCAR-5", "experiment": "Growth inhibition of human OVCAR5 cells at 10 uM after 48 hrs by SRB assay relative to control", "assay_type": "functional", "conditions": "OVCAR-5, 48 h, read-out: GI", "in_short": "as §1"}, "HeLa [12]": {"tested_on": "HeLa", "experiment": "Induction of apoptosis in human HeLa cells assessed as live cells after 24 hrs by Annexin V-FITC/propidium iodide staining based flow cytometry (reference value: 92.9%)", "assay_type": "functional", "in_short": "as §4"}}, "note": "Activity calls are given as the source filed them. The rule behind the calls is not given here.", "data": [{"smiles": "COc1cc(NC(=O)c2cccc(-c3cc(=O)c4c(OC)c(OC)c(OC)cc4o3)c2)cc(OC)c1OC", "values": [{"measurement": "inhibition of growth at 10 µM", "setting": "HL-60(TB)", "value": 64, "unit": "%"}, {"measurement": "inhibition of growth at 10 µM", "setting": "HCC 2998", "value": 25.9, "unit": "%"}, {"measurement": "Activity", "setting": "HeLa [1]", "value": "Active"}, {"measurement": "Activity", "setting": "HeLa [2]", "value": "Active"}, {"measurement": "IC50", "setting": "[3]", "value": 67.6, "unit": "µM"}, {"measurement": "inhibition of growth at 10 µM", "setting": "OVCAR-8", "value": 69.1, "unit": "%"}, {"measurement": "Activity", "setting": "HeLa [4]", "value": 39.1, "unit": "%"}, {"measurement": "inhibition of growth at 10 µM", "setting": "UACC-62", "value": 49.5, "unit": "%"}, {"measurement": "inhibition of growth at 10 µM", "setting": "RXF 393", "value": 46.8, "unit": "%"}, {"measurement": "Activity", "setting": "HeLa [5]", "value": "Active"}, {"measurement": "Activity", "setting": "HeLa [6]", "value": 89.3, "unit": "%"}, {"measurement": "inhibition of growth at 10 µM", "setting": "BT-549", "value": 73, "unit": "%"}, {"measurement": "inhibition of growth at 10 µM", "setting": "SNB-19", "value": 43.7, "unit": "%"}, {"measurement": "inhibition of growth at 10 µM", "setting": "SF-268", "value": 32.9, "unit": "%"}, {"measurement": "inhibition of growth at 10 µM", "setting": "PC-3", "value": 47.6, "unit": "%"}, {"measurement": "Activity", "setting": "HeLa [7]", "value": 26.61, "unit": "%"}, {"measurement": "inhibition of growth at 10 µM", "setting": "MDA-MB-435", "value": 93.6, "unit": "%"}, {"measurement": "inhibition of growth at 10 µM", "setting": "SK-MEL-5", "value": 91.7, "unit": "%"}, {"measurement": "inhibition of growth at 10 µM", "setting": "OVCAR-3", "value": 59.2, "unit": "%"}, {"measurement": "IC50", "setting": "L132", "value": "> 100", "unit": "µM"}, {"measurement": "inhibition of growth at 10 µM", "setting": "NCI/ADR-RES", "value": 48.9, "unit": "%"}, {"measurement": "inhibition of growth at 10 µM", "setting": "NCI-H226", "value": 41.5, "unit": "%"}, {"measurement": "inhibition of growth at 10 µM", "setting": "HCT-116", "value": 51.4, "unit": "%"}, {"measurement": "Activity", "setting": "HeLa [8]", "value": 5.7, "unit": "%"}, {"measurement": "inhibition of growth at 10 µM", "setting": "K562", "value": 72.4, "unit": "%"}, {"measurement": "Activity", "setting": "HeLa [9]", "value": "Active"}, {"measurement": "Activity", "setting": "HeLa [10]", "value": 19.14, "unit": "%"}, {"measurement": "inhibition of growth at 10 µM", "setting": "DU-145", "value": 45.7, "unit": "%"}, {"measurement": "Activity", "setting": "HeLa [11]", "value": 24, "unit": "%"}, {"measurement": "inhibition of growth at 10 µM", "setting": "OVCAR-5", "value": 14, "unit": "%"}, {"measurement": "Activity", "setting": "HeLa [12]", "value": 80.3, "unit": "%"}]}]}
